Results on 97 compounds are retold here after ChEMBL document CHEMBL4513216, “Probing the Open Global Health Chemical Diversity Library for Multistage-Active Starting Points for Next-Generation Antimalarials” (ACS Infect Dis, 2020).

A short description of the data set: Toxicity liver stage against HepG2, at 10uM. The format is cell-based. The arrangement: test concentration 10 uM, cell line HepG2-A16-CD81EGFP. Conditions: human, HepG2-A16-CD81EGFP cells; read-out: INHIBITION
In a few lines:
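Uninfected HepG2-A16-CD81EGFP cells, 3 × 10^3 per well, 1536-well, plated on prespotted compound at 10 μM final, parasite-free screening media added to match infected plates; puromycin 10 μM positive, DMSO 0.5% negative; run in parallel with 48 h PbLuc assay at 37 °C, 5% CO2; viability by CellTiter-Glo luminescence, normalized to controls.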
As to `Cc1ccc(F)cc1NC(=O)NCC(C)N1CCOCC1` (configuration not stated), the cytotoxicity at 10 µM is 2.6%.

For the compound `CN(C)c1nc2sc(C(=O)N3CCN(C(=O)OC(C)(C)C)CC3)cc2s1`, the cytotoxicity at 10 µM was 1.71%. With `CS(=O)(=O)c1ccc(CNC[C@H]2COCc3nc4ccccc4n32)cc1` the figure was -1.28%; with `O=C(NC1CCCc2c1[nH]c1ccc(F)cc21)c1n[nH]c2c1CCCC2` (configuration not stated), 46.4%; with `O=C(O)C1CCN(c2nc3c(-c4ccccc4F)csc3c(=O)[nH]2)CC1`, -10%. For the compound `Cc1ccc(C(=O)N2CCO[C@H]3[C@H](OCCN(C)C)CC[C@@H]32)cn1`, the cytotoxicity at 10 µM came to 4.85%. For the compound `COCC1c2nnn(CC3CC3)c2CCN1C(=O)Cc1cccs1` (configuration not stated), the cytotoxicity at 10 µM is -15.8%. Regarding `O=C(c1ccccn1)N1Cc2nccn2CC(COc2cccnc2)C1` (configuration not stated), the cytotoxicity at 10 µM was -9.52%. `CCOCC1CN(C(=O)N(C)C)Cc2nn(C)cc21` (configuration not stated): the cytotoxicity at 10 µM is -11.9%.

As for `CC1CCCN(C(=O)c2cc(-c3ccco3)cs2)C1` (configuration not stated), the cytotoxicity at 10 µM worked out at 7%.

On to `NCc1n[nH]c(-c2cccc(F)c2)n1`, for which the cytotoxicity at 10 µM is -167%. Regarding `O=C(c1cc2cccc(F)c2[nH]1)N1C[C@@H](O)[C@H](N2CCOCC2)C1`, the cytotoxicity at 10 µM is 0.0453%. For `CNc1cc(CCNC(=O)C2CCCC2)nc(-c2ccccn2)n1`, the cytotoxicity at 10 µM stood at 1.76%. Turning to `Cc1nnc(N2CCOC(C)(C(=O)N(C)C)C2)c2ccccc12` (configuration not stated), the cytotoxicity at 10 µM was found to be 10.4%.

Consider `Cn1cnc2ccc(NC(=O)CC3CCN(S(C)(=O)=O)CC3)cc21`, for which the cytotoxicity at 10 µM was 22.6%.

Regarding `Cn1cc(Cl)c(C(=O)N2CCc3nc4sccc4c(=O)n3CC2)n1`, the cytotoxicity at 10 µM is -3.04%. With `COCCN1CCN(Cc2cnc(C)nc2)CC1`, the cytotoxicity at 10 µM is -22.8%. In the case of `Cc1nn(C)c(C)c1CN1CCCC1c1nccc(CN(C)C)n1` (configuration not stated) it was -28.1%; in that of `O=C(c1cccnc1)N1CCCC(Cc2nccs2)C1` (configuration not stated), -2.86%.

On to `CC(Cc1ccccc1F)C(=O)Nc1ccc(OCCC(N)=O)cc1` (configuration not stated), for which the cytotoxicity at 10 µM was -5.56%.

Consider `CC(CNC(=O)c1cc(-n2cccn2)ccn1)Cn1ccnc1` (configuration not stated), for which the cytotoxicity at 10 µM is -3.43%. For `CC(C)(C)c1ccc2c(c1)CCN2C(=O)c1nc(=O)[nH][nH]1`, the cytotoxicity at 10 µM was -3.74%. Consider `Cc1ccc(CN(C)C(=O)C(C)n2cncn2)o1` (configuration not stated), for which the cytotoxicity at 10 µM was -3.33%. Take `COCCN1CCN(CC(=O)NC2(C#N)CCCC2)CC1`: the cytotoxicity at 10 µM was determined as 3.5%. Turning to `CC(C)c1nc(CN2CCN(C(=O)OC(C)(C)C)C(C)C2)no1` (configuration not stated), the cytotoxicity at 10 µM is 1.62%. In the case of `CCSc1cc(C(=O)NC(C)c2cccc(N3CCOC3=O)c2)ccn1` (configuration not stated), the cytotoxicity at 10 µM stood at 24.1%. Consider `CC(C)COC(=O)N1CCCN(C(C)c2nc(C(C)C)no2)CC1` (configuration not stated), for which the cytotoxicity at 10 µM turned out to be 6.85%. In the case of `O=C(Nc1cccs1)N(CCO)CCOCC(F)(F)F` it was 3.84%; in that of `Cc1ccc(C)c(S(=O)(=O)NC(=O)COc2cccc(C#N)c2)c1`, 9.7%. In the case of `CC(NC(=O)Nc1ccc(OC2CCCC2)cc1)c1nc[nH]n1` (configuration not stated), the cytotoxicity at 10 µM was -5.42%.

Regarding `CS(=O)(=O)CCCSc1cccc(C#N)c1`, the cytotoxicity at 10 µM is -1.38%. With `Cc1cnn(CCNCC(O)c2ccc3c(c2)OCCO3)c1` (configuration not stated) the figure was 3.31%. With `CNC(=O)CN1CCN(C(=O)Nc2ccc(Cl)cc2F)CC1`, the cytotoxicity at 10 µM is 1.41%. As to `Cc1cccc(NC(=O)c2sc(C)nc2C)n1`, the cytotoxicity at 10 µM is 5.52%. In the case of `CCN(C)C(=O)C1(c2ccc(F)cc2F)CCC1` it was -7.74%; in that of `Cc1cc(CNC(=O)N2CCN(Cc3ccccc3)C[C@H]2C)on1`, -131%. With `Cc1nc(-c2ccccc2C)n(CC(=O)NC(C)C)n1` the figure was 7.47%; with `O=C(CS(=O)(=O)C1CCCC1)NC1CCCc2cc(OC(F)F)ccc21` (configuration not stated), 4.84%. With `Cc1nccn1CCCNc1ccc(Cl)c(C#N)n1`, the cytotoxicity at 10 µM was -7.62%.

Take `COCC(C)NC(=O)CN1CCCC1` (configuration not stated): the cytotoxicity at 10 µM is -7.42%. For the compound `Cc1n[nH]cc1CNC1(c2ccc(Br)cc2)CC1`, the cytotoxicity at 10 µM is 13.9%. Take `O=C(NCC1(O)CCSC1)c1cccc(-n2cccn2)c1` (configuration not stated): the cytotoxicity at 10 µM is -3.5%. As for `COc1cccc(NC(=O)CNc2ccc(C(=O)N(C)C)c(Cl)c2)c1`, the cytotoxicity at 10 µM is 6.91%. Turning to `Cc1ccc(NC(=O)N(C)CC(O)COCCOC(C)C)c(Br)c1` (configuration not stated), the cytotoxicity at 10 µM came out at 11.2%.

For `CC1CN(c2ccc(C#N)cn2)CCN1c1ccc2nncn2n1` (configuration not stated), the cytotoxicity at 10 µM was 1.42%. Take `O=C(NCC(O)C1CC1)Nc1cnn(Cc2ccccc2)c1` (configuration not stated): the cytotoxicity at 10 µM is 4.85%. Take `Cc1cccn2cc(C[S+]([O-])Cc3noc(C(C)C)n3)nc12` (configuration not stated): the cytotoxicity at 10 µM worked out at 6.13%. As to `CCCc1nc(CNc2ccc(F)c(F)c2)no1`, the cytotoxicity at 10 µM stood at 8.93%. With `Cc1cc(C)n(-c2cncc(NCCNC(=O)CC3CCCC3)n2)n1`, the cytotoxicity at 10 µM was -5.71%.

Turning to `Cc1cc(S(=O)(=O)Nc2cccc(-n3cccc3)c2)sc1C(=O)O`, the cytotoxicity at 10 µM was -2.23%.

As for `CNC(=O)CS(=O)(=O)Cc1coc(-c2ccc(F)cc2)n1`, the cytotoxicity at 10 µM was -9.44%. `Cc1noc(C(C)C)c1C(=O)N1CCOCC1CC(=O)c1ccco1` (configuration not stated): the cytotoxicity at 10 µM was 2.09%. As for `CO[C@@H]1CC[C@H]2[C@H]1OCCN2C(=O)c1nn(C)c2ccccc12`, the cytotoxicity at 10 µM turned out to be 1.31%.

Take `Cc1nc(CN2CCO[C@@H]3CN(C(=O)CN(C)C)CC[C@@H]3C2)cs1`: the cytotoxicity at 10 µM was -0.587%. As for `CCc1ccc(CN2CCN(c3cccc(OC)c3)C(=O)C2)nc1`, the cytotoxicity at 10 µM was 1.76%. As to `Cn1ccnc1-c1ccc(NCC2COc3ccccc3O2)nn1` (configuration not stated), the cytotoxicity at 10 µM stood at 3.31%. For `C[C@@H]1CN(C(=O)c2nc3ccc(Cl)cn3c2-c2ncc[nH]2)C[C@H](C)O1`, the cytotoxicity at 10 µM is -6.01%. In the case of `Cc1noc(C)c1CN1C[C@@H](NC(=O)N(C)C)[C@H](C(C)C)C1` it was 5.35%; in that of `COc1ccc2[nH]nc(CN3CCC(C(C)N(C)C)CC3)c2c1` (configuration not stated), -1.45%. Consider `COc1ccccc1C1CNC(=O)c2nc(-c3c(C)n[nH]c3C)[nH]c2C1` (configuration not stated), for which the cytotoxicity at 10 µM is -8%. As to `CCC(O)Cn1cc(C2=CCN(Cc3ccc(OC)cc3)CC2)cn1` (configuration not stated), the cytotoxicity at 10 µM was -3.94%. In the case of `N[C@@H]1CC[C@H](C(=O)NCCc2nc(-c3ccccc3)cs2)C1`, the cytotoxicity at 10 µM is -11.3%. With `CC(C)OC(=O)N1CCC(c2nnc(Cn3ccnc3)n2C)CC1`, the cytotoxicity at 10 µM is -120%. As to `O=C(COCC(F)(F)C(F)F)N1CCC2(CCCN(CCO)C2=O)C1` (configuration not stated), the cytotoxicity at 10 µM worked out at 8.77%.

`CCC(O)CNc1nccc(-c2ccc(C)nc2C)n1` (configuration not stated): the cytotoxicity at 10 µM was -2.92%. As to `COc1nccnc1N1CCC2(CCCN(C(C)C)C2=O)C1` (configuration not stated), the cytotoxicity at 10 µM came out at 2.57%. For the compound `CC(C)N1CC2(CCCN(c3ccccn3)C2)CCC1=O` (configuration not stated), the cytotoxicity at 10 µM is -0.608%.

Regarding `Cc1ccc(CC(=O)N2C[C@@H](CN(C)C)[C@@H](CO)C2)cc1C`, the cytotoxicity at 10 µM is -14%. For the compound `NC(=O)C1CCCN(C(=O)c2ccc(-n3ccnc3)cc2)C1` (configuration not stated), the cytotoxicity at 10 µM is -4.4%. In the case of `CCc1nc(NC(=O)NCCc2cccc(C)n2)nn1C` it was 2.48%; in that of `OCCN1CCc2[nH]nc(C(c3ccccc3)c3ccccc3)c2C1`, -2.98%; in that of `O=C(C1CC(=O)N(C2CC2)C1)N1CCN(CCn2cccc2)CC1` (configuration not stated), -12%.

`CC(c1ccccc1)n1c(SCC(=O)O)nnc1-c1ccccc1Cl` (configuration not stated): the cytotoxicity at 10 µM worked out at 1.31%. For the compound `CCS(=O)(=O)c1ccccc1N1CCC(NC(=O)C2CC2)CC1`, the cytotoxicity at 10 µM was -1.58%. On to `CCCC(C)N(C)C(=O)c1nc(S(C)(=O)=O)n2ccccc12` (configuration not stated), for which the cytotoxicity at 10 µM was -8.16%.

For the compound `Cn1cc(CCNCc2cc(Cl)c3c(c2)OCCO3)cn1`, the cytotoxicity at 10 µM is -9.69%. Turning to `Cc1noc(C)c1CC(=O)NCc1ccnc(OCC(F)(F)F)c1`, the cytotoxicity at 10 µM was -7.83%. For the compound `COc1ccc(C)cc1C(=O)N1CCCC(n2nc(C)nc2C)C1` (configuration not stated), the cytotoxicity at 10 µM was -5.68%. On to `O=C(CCCN1C(=O)CCC1=O)NCC1(c2ccccc2)CCC1`, for which the cytotoxicity at 10 µM is -17.1%.

For `CC(NC(=O)NCCn1ccnc1)c1ccc2c(c1)OCCCO2` (configuration not stated), the cytotoxicity at 10 µM was -7.27%.

As for `CCOCCN1CCN(Cc2cccc(C(=O)N(C)C)c2)CC1C` (configuration not stated), the cytotoxicity at 10 µM turned out to be 3.57%. In the case of `O=C(c1ccc2c(c1)OCO2)N1CCCC(n2ccnc2)C1` (configuration not stated), the cytotoxicity at 10 µM is -7.6%. Consider `Cc1cnn(CC2CCCN2Cc2noc(C(C)(C)C)n2)c1` (configuration not stated), for which the cytotoxicity at 10 µM was -10.7%. As to `CC(C)c1n[nH]c(C2CN(Cc3nnc(C4CC4)o3)CCO2)n1` (configuration not stated), the cytotoxicity at 10 µM was -10.1%.

As for `Cc1csc(N2CCCN(C(=O)c3cnns3)CC2)n1`, the cytotoxicity at 10 µM is 5.92%.

Consider `COCc1ccccc1CNCc1c(C)nn(C)c1N(C)C`, for which the cytotoxicity at 10 µM is -8.45%. Consider `CCOc1c(CNCCCn2ccnc2)cc(Cl)cc1OC`, for which the cytotoxicity at 10 µM was -3.88%. As to `Cn1cc(C(=O)N[C@H]2CN(Cc3nccs3)[C@@H]3CCCO[C@H]23)cn1`, the cytotoxicity at 10 µM is 0.893%. On to `O=C(NCC1CC1)[C@@H]1CCO[C@@H]2CCN(Cc3ccsc3)C[C@H]21`, for which the cytotoxicity at 10 µM is -76.5%. Turning to `CCc1ncnc2c1CCN(Cc1ccccn1)CC2`, the cytotoxicity at 10 µM is 1.39%. `CC(C)c1nn(C)c(N(C)C)c1CNCc1ccccc1CO`: the cytotoxicity at 10 µM was -9.89%. For the compound `O=C1CC2(CCN(CCO)C2)CN1c1cccc(F)c1` (configuration not stated), the cytotoxicity at 10 µM was -149%. With `CCCN1CCc2[nH]nc(C(=O)N3CCNC(=O)C3)c2C1`, the cytotoxicity at 10 µM amounted to 14.9%. In the case of `CCN1CCC2(CC1)CC(NC(=O)c1ccnnc1)c1ccccc12` (configuration not stated) it was -6.9%. On to `Cn1nc(Cn2ccnc2)c2c1CN(Cc1ccoc1)C2`, for which the cytotoxicity at 10 µM was 0.319%.

Consider `CN1Cc2ccccc2CC2(CCN(CCO)CC2)C1=O`, for which the cytotoxicity at 10 µM is -6.58%. On to `COCC1CN(C(=O)COc2ccccc2C)Cc2ncn(C)c21` (configuration not stated), for which the cytotoxicity at 10 µM was -2.17%.
